What was measured:
[1] = molecular target: T1, Human immunodeficiency virus type 1 integrase (Human immunodeficiency virus 1, UniProt Q7ZJM1); test: Log of inhibitory concentration against human immunodeficiency virus type 1 integrase
Summary of the method: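 Strand transfer ELISA using recombinant His-tagged HIV-1 integrase expressed in E. coli BL21(DE3). 20 nM biotinylated processed viral DNA substrate is preincubated with 300 nM integrase for 5 min at 37 °C. Serial compound dilutions and 50 nM target DNA are then added in 20 mM Hepes pH 7.5, 25 mM NaCl, 5 mM MnCl2, 2 mM DTT, 50 µg/mL BSA and incubated 2 h at 37 °C. Products are captured on streptavidin plates, detected with anti-FITC peroxidase antibody and read by chemiluminescence.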

[2] = test system: Human immunodeficiency virus 1; test: Log of effective concentration against human immunodeficiency virus type 1 using cell-based replication assay in MT-4 cells; format: functional, organism-based; conditions: Human immunodeficiency virus 1, MT4
Summary of the method: (§1)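 MT4 cells (150 000 cells/mL) infected with HIV-1/LAI wild type at 200 CCID50, with serial compound concentrations in 384-well format. Replication is read as GFP expression driven by HIV-tat acting on an LTR-GFP reporter. Incubation 3 days at 37 °C, 5% CO2. EC50/pEC50 are taken from dose-response curves of percent inhibition.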

[3] = test system: Human immunodeficiency virus 1; test: Log of cytotoxic concentration against human immunodeficiency virus type 1 using cell-based replication assay in MT-4 cells; format: functional, MT4
Summary of the method: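 Mock-infected MT4 cells (150 000 cells/mL) get the same compound concentration range and are incubated 3 days at 37 °C, 5% CO2, in parallel with the HIV-infected cultures. Toxicity is scored as reduced GFP reporter expression. CC50/pCC50 come from dose-response curves of percent inhibition.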

[4] = molecular target: T1, Human immunodeficiency virus type 1 integrase; test: Inhibitory concentration against human immunodeficiency virus type 1 integrase
[5] = test system: Human immunodeficiency virus 1; test: Effective concentration against human immunodeficiency virus type 1 using cell-based replication assay in MT-4 cells; format: functional, organism-based; conditions: Human immunodeficiency virus 1, MT4; summary of the method: as §1

T1 sequence (Q7ZJM1 whole entry): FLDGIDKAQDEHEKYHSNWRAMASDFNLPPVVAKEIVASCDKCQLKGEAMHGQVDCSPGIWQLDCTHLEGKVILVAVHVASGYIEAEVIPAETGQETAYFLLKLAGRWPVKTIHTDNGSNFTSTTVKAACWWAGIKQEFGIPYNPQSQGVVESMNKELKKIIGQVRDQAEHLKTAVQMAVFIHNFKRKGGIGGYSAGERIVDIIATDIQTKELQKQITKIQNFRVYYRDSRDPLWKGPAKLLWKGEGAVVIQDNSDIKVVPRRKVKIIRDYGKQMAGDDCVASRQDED

Row | Structure (SMILES) | IC50 [1] [nM] | EC50 [2] [nM] | pCC50 [3] | IC50 [4] [nM] | EC95 [5] [nM]
1 | O=C1c2c(c(O)c3nccnc3c2O)C(=O)N1Cc1cccc(Br)c1 | 209 | 7410 | 4.49 |  | 
2 | O=C1c2c(c(O)c3nccnc3c2O)C(=O)N1Cc1ccc(-c2ccccc2F)cc1 | 1000 | 14800 | 4.83 |  | 
3 | O=C1c2c(c(O)c3nccnc3c2O)C(=O)N1Cc1ccncc1 | 6760 | > 32400 | <4.49 |  | 
4 | O=C(c1ccccc1)N1CCC(N2C(=O)c3c(c(O)c4nccnc4c3O)C2=O)CC1 | 2400 | > 32400 | <4.49 |  | 
5 | O=C1c2c(c(O)c3nccnc3c2O)C(=O)N1Cc1ccc(F)c(Cl)c1 | 178 | 3090 | 4.7 |  | 
6 | COc1cccc(OC)c1CN1C(=O)c2c(c(O)c3nccnc3c2O)C1=O | 2000 | 5370 | 5.09 |  | 
7 | O=S1(=O)CCCCN1c1nc(/C(O)=N/Cc2ccc(F)cc2)c(O)c2ncccc12 |  |  |  | 10 | 100
8 | Cc1ccc2c(O)c3c(c(O)c2n1)C(=O)N(Cc1cccc(Br)c1)C3=O | 257 | 7590 | 4.78 |  | 
9 | CC(C)Oc1ccc(Cc2ccccc2)cc1/C(O)=C/C(=O)C(=O)O |  |  |  | 50 | 
10 | C[C@@H](c1ccccc1)N1C(=O)c2c(c(O)c3nccnc3c2O)C1=O | 2040 | 15100 | 4.81 |  | 
11 | O=C1c2c(c(O)c3nccnc3c2O)C(=O)N1Cc1cc(Br)ccc1F | 355 | 447 | 5.38 |  | 
12 | COc1ccc(CN2C(=O)c3c(c(O)c4nccnc4c3O)C2=O)c(OC)c1 | 427 | 13500 | 4.77 |  | 
13 | O=C1c2c(c(O)c3ccccc3c2O)C(=O)N1Cc1ccc(F)cc1 | > 100000 | 20000 | 4.59 |  | 
14 | O=C1c2c(c(O)c3nccnc3c2O)C(=O)N1Cc1ccc(Br)cc1F | 437 | 2400 | 5.11 |  | 
15 | O=C1c2c(c(O)c3nccnc3c2O)C(=O)N1Cc1ccc2c(c1)OCO2 | 562 | 3160 | <4.49 |  | 
16 | O=C1c2c(c(O)c3nccnc3c2O)C(=O)N1Cc1cccc(F)c1 | 562 | 5370 | 4.77 |  | 
17 | O=C1c2c(c(O)c3nccnc3c2O)C(=O)N1Cc1ccc(Cl)cc1 | 417 | 269 | 5.58 |  | 
18 | O=C1c2c(c(O)c3ncccc3c2O)C(=O)N1Cc1cccc(Br)c1 | 380 | 3090 | 5.21 |  | 
19 | COc1ccc(OC)c(CN2C(=O)c3c(c(O)c4nccnc4c3O)C2=O)c1 | 776 | 4790 | 4.73 |  | 
20 | O=C1c2c(c(O)c3nccnc3c2O)C(=O)N1CC1CCCCC1 | 2190 | 3470 | 5.19 |  | 
21 | CN1C(=O)c2c(c(O)c3nccnc3c2O)C1=O | 49000 | > 32400 | <4.49 |  | 

Row | Structure (SMILES) | IC50 [1] [nM] | EC50 [2] [nM] | pCC50 [3] | IC50 [4] [nM] | EC95 [5] [nM]
22 | O=C1c2c(c(O)c3nccnc3c2O)C(=O)N1Cc1ccc(F)cc1 | 417 | 1550 | 4.69 |  | 
23 | C[C@H](c1ccccc1)N1C(=O)c2c(c(O)c3nccnc3c2O)C1=O | 1050 | 10200 | 4.76 |  | 
24 | O=C1c2c(c(O)c3nccnc3c2O)C(=O)N1Cc1ccc(OC(F)(F)F)cc1 | 2040 | 1350 | 5.6 |  | 
25 | COc1cccc(CN2C(=O)c3c(c(O)c4nccnc4c3O)C2=O)c1OC | 427 | 4900 | 4.72 |  | 
26 | COc1ccc(CN2C(=O)c3c(c(O)c4nccnc4c3O)C2=O)cc1 | 562 | 3630 | 4.64 |  | 
27 | O=C1c2c(c(O)c3nccnc3c2O)C(=O)N1Cc1ccc(-c2ccccc2)cc1 | 1450 | 2570 | 5.47 |  | 
28 | O=C1c2c(c(O)c3nccnc3c2O)C(=O)N1Cc1ccc(Cl)c(Cl)c1 | 112 | 912 | 5.05 |  | 
29 | O=C1c2c(c(O)c3nnccc3c2O)C(=O)N1Cc1cccc(Br)c1 | 3630 | 21400 | <4.49 |  | 
30 | O=C1c2c(c(O)c3nccnc3c2O)C(=O)N1CCc1ccc2c(c1)OCO2 | 1410 | 11000 |  |  | 
31 | O=C1c2c(c(O)c3nccnc3c2O)C(=O)N1C1CCCC1 | 10500 | > 32400 | 4.55 |  | 
32 | O=C1c2c(c(O)c3nccnc3c2O)C(=O)N1Cc1ccccc1Br | 631 | 15100 | 4.75 |  | 
33 | O=C1c2c(c(O)c3nccnc3c2O)C(=O)N1CCc1ccccc1 | 2040 | 4900 | 5.23 |  | 
34 | COc1ccccc1CN1C(=O)c2c(c(O)c3nccnc3c2O)C1=O | 813 | 3800 | 4.81 |  | 
35 | O=C1c2c(c(O)c3nccnc3c2O)C(=O)N1C1CCNCC1 | > 100000 | > 32400 | <4.49 |  | 
36 | O=C1c2c(c(O)c3nccnc3c2O)C(=O)N1Cc1cc(F)cc(F)c1 | 372 | 16600 | <4.49 |  | 
37 | O=C1c2c(c(O)c3nccnc3c2O)C(=O)N1Cc1cccc(Cl)c1 | 219 | 977 | 4.73 |  | 
38 | O=C1c2c(c(O)c3nccnc3c2O)C(=O)N1Cc1cc(Cl)cc(Cl)c1 | 186 | 724 | 4.72 |  | 
39 | O=C1c2c(c(O)c3nccnc3c2O)C(=O)N1Cc1cccc(C(F)(F)F)c1 | 427 | 9770 | 4.77 |  | 
40 | O=C1c2c(c(O)c3nccnc3c2O)C(=O)N1c1ccc2c(c1)OCO2 | 10000 | > 32400 | <4.49 |  | 
41 | Cc1ccc(CN2C(=O)c3c(c(O)c4nccnc4c3O)C2=O)cc1 | 1580 | 1780 | 4.86 |  | 
42 | O=C1c2c(c(O)c3nccnc3c2O)C(=O)N1Cc1cccc(-c2ccccc2F)c1 | 501 | 13200 | 4.82 |  | 
